We go through 55 compounds from PubChem BioAssay AID1665 (Sanford-Burnham Center for Chemical Genomics, 2009).

The structures appear in SMILES notation. Screen size: about 190,000 compounds; about 590 (0.31%) were called active.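 How the source made its calls: active means nuclear translocation activity above 50% at 5 µM, with a well cell count of 50 or more; inconclusive means wells under 50 cells across six images, flagged as toxic; inactive means the rest.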 The entries come from a sample that favours actives as a whole.

The assay in a line: modulators of beta-catenin nuclear translocation, primary screen, imaging, HeLa cells, immunofluorescence, high-content (AID 1665).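 On nuclear translocation activity: per-cell ratio of nuclear to cytoplasmic median beta-catenin stain intensity; plate controls were DMSO negative control for no effect and GSK-3 inhibitor IX positive control for full effect.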 Particulars: at 5 µM; cell count: measured here: cell count, cytotoxicity flag; nuclear translocation activity: stronger effect = higher value. In a few lines: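 assay system = human HeLa cells, endogenous beta-catenin | times = compound treatment 24 h, 37°C, 5% CO2 | detection = Anti-beta-catenin immunofluorescence on PFA-fixed, Triton-permeabilized cells, DAPI nuclei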
Consider `CN(C)C(=O)c1coc2nc3ccccc3nc12`, for which the cell count came out at 1300 cells and the nuclear translocation activity was -0.3% (inactive).

On to `O=C(NN1C(=O)C2CCCCC2C1=O)c1ccco1` (stereo not given), for which the cell count came to 1260 cells and the nuclear translocation activity is 0.6% (inactive).

As for `COc1ccc(CNC(=O)C(Cc2ccccc2)n2cccc2)cc1` (stereo not given), the cell count is 1270 cells and the nuclear translocation activity was -0.6% (inactive).

As to `O=c1[nH]nc(SCCS(=O)(=O)c2ccc(F)cc2)n1-c1ccccc1C(F)(F)F`, the cell count stood at 1270 cells and the nuclear translocation activity is 2.8% (inactive).

Turning to `CCCc1nnc(NC(=O)c2cc(OC)cc(OC)c2)s1`, the cell count came out at 878 cells and the nuclear translocation activity was -2.3% (inactive).

For the compound `COc1ccc(CCNC(=O)C(=O)Nc2ccc3nc4n(c(=O)c3c2)CCCCC4)cc1OC`, the cell count was 1400 cells and the nuclear translocation activity was 0.2% (inactive).

With `CN(NC(=O)c1ccccc1F)c1nc(C(F)(F)F)nc2ccccc12`, the cell count was 103 cells and the nuclear translocation activity was 155% (active).

Regarding `CCOc1cccc(-c2nnc3sc(COc4ccc(OC)cc4)nn23)c1`, the cell count worked out at 1020 cells and the nuclear translocation activity is -0.9% (inactive).

For `COc1ccc(C)c(Cn2c(-c3nonc3N)nc3ccccc32)c1`, the cell count came to 720 cells and the nuclear translocation activity was 101% (active).

Regarding `CC(C)n1c(=S)[nH]c2cc(C(F)(F)F)ccc21`, the cell count was 1090 cells and the nuclear translocation activity is -0.8% (inactive).

For the compound `Cn1c(SCC(=O)N2CCOCC2)nnc1-c1ccc2ncccc2c1`, the cell count was 1320 cells and the nuclear translocation activity was 0.1% (inactive).

With `Cc1c(C(=O)N/N=C/c2ccccc2)[nH]c2c([N+](=O)[O-])cccc12`, the cell count was 474 cells and the nuclear translocation activity was 69.8% (active).

In the case of `CCN(CC)c1ccc(/C=N/NC(=O)c2cnccn2)c(O)c1`, the cell count stood at 1050 cells and the nuclear translocation activity is 12.5% (inactive).

Turning to `O=C(CSc1nnc(SCc2ccc(F)cc2)s1)Nc1ccc(C(=O)O)cc1`, the cell count turned out to be 1300 cells and the nuclear translocation activity was -1% (inactive).

Regarding `Cc1cc(C)cc(OCC(=O)O/N=C(\N)Cc2ccc([N+](=O)[O-])cc2)c1`, the cell count stood at 1030 cells and the nuclear translocation activity was -2.4% (inactive).

In the case of `CCOC(=O)CSC1=C(C#N)C(c2sccc2C)CC(=O)N1` (stereo not given), the cell count turned out to be 658 cells and the nuclear translocation activity is 69% (active).

On to `C=CC1C(OC2OC(CO)C(O)C(O)C2O)OC=C(C(=O)OC)C1CC1CC(=O)CC(CC(=O)CCc2ccc(O)cc2)O1` (stereo not given), for which the cell count was determined as 387 cells and the nuclear translocation activity is 79.8% (active).

Turning to `CC1=NNC(=O)C1CCC(=O)N/N=C(\C)c1ccc(Cl)cc1` (stereo not given), the cell count is 1240 cells and the nuclear translocation activity was 0.6% (inactive).

In the case of `CC(CNS(=O)(=O)c1ccc(Br)cc1)CN(C)C` (stereo not given), the cell count stood at 1320 cells and the nuclear translocation activity was 0.2% (inactive).

For the compound `O=C(N/N=C/c1ccc([N+](=O)[O-])cc1)c1c[nH]c2ccccc12`, the cell count worked out at 1150 cells and the nuclear translocation activity is -1.5% (inactive).

As to `O=C(O)C(NS(=O)(=O)c1cccc2nsnc12)c1ccccc1` (stereo not given), the cell count turned out to be 1330 cells and the nuclear translocation activity was -1% (inactive).

For the compound `Cc1cc(C(=O)OCC(=O)NCc2ccco2)c(C)n1-c1ccccc1`, the cell count turned out to be 337 cells and the nuclear translocation activity is 94.1% (active).

With `Cc1ccc(C2CC(=O)NC(SCC(=O)OCc3ccccc3)=C2C#N)o1` (stereo not given), the cell count was 922 cells and the nuclear translocation activity is 47.9% (inactive).

For the compound `COC(=O)c1cc(N2CCNCC2)nc2ccccc12`, the cell count amounted to 1220 cells and the nuclear translocation activity was 1.7% (inactive).

As for `CCCC(=O)n1nc(-c2ccccc2)nc1N`, the cell count stood at 1050 cells and the nuclear translocation activity was 0% (inactive).

Take `Oc1ccc(N=Cc2c(O)ccc3ccccc23)cc1`: the cell count was 1240 cells and the nuclear translocation activity is -1.5% (inactive).

With `COc1cccc(C2Nc3cccc4cccc(c34)N2)c1`, the cell count was 1290 cells and the nuclear translocation activity is -0.1% (inactive).

For the compound `COc1ccc(CCNC(=O)C(=O)NCC2CCNCC2)cc1OC`, the cell count amounted to 1380 cells and the nuclear translocation activity is -1.5% (inactive).

For the compound `Cc1nn2c(NCCN(C)C)c3c(nc2c1-c1ccccc1)CCC3`, the cell count was 1430 cells and the nuclear translocation activity is 0.3% (inactive).

Consider `COc1ccc(CCN2C(=O)N(c3ccc(OC)cc3)C(=O)C2CC(=O)Nc2ccc(OC)cc2)cc1` (stereo not given), for which the cell count came out at 1360 cells and the nuclear translocation activity is -0.8% (inactive).

Turning to `Nc1nnnn1/N=C/c1cc([N+](=O)[O-])ccc1O`, the cell count came out at 1250 cells and the nuclear translocation activity is 2.2% (inactive).

In the case of `COc1cc(/C=N\Nc2nc(-c3cccs3)c(NC(C)=O)s2)ccc1O`, the cell count worked out at 1300 cells and the nuclear translocation activity was 0.1% (inactive).

As for `Cc1ccc(/C=N/NC(=O)CSc2ccccn2)o1`, the cell count was found to be 1300 cells and the nuclear translocation activity was 0.7% (inactive).

Consider `O=[N+]([O-])c1ccc2nc(-c3ccccn3)[nH]c2c1`, for which the cell count was determined as 1380 cells and the nuclear translocation activity is -0.1% (inactive).

In the case of `CCOC(=O)N/N=C1\CC(C)S(=O)(=O)c2ccc(Cl)cc21` (stereo not given), the cell count was 1360 cells and the nuclear translocation activity was 0.2% (inactive).

With `Cc1ccc(S(=O)(=O)N(C)CC(=O)OCC(=O)Nc2ccccc2)cc1`, the cell count was found to be 1320 cells and the nuclear translocation activity was -1.1% (inactive).

Take `COc1cc(C=O)ccc1Oc1nnnn1-c1ccccc1`: the cell count was 1310 cells and the nuclear translocation activity is -0.4% (inactive).

As to `COC(=O)c1sc(SC)c(S(=O)(=O)C(C)C)c1N/N=C(\C#N)S(=O)(=O)c1ccccn1`, the cell count stood at 1240 cells and the nuclear translocation activity is -2.6% (inactive).

On to `O=C(N/N=C/c1cccc2cccnc12)[C@H]1C[C@@H]1c1ccccc1`, for which the cell count is 1300 cells and the nuclear translocation activity is 2.9% (inactive).

As for `Cc1cc(=O)[nH]c2nnnn12`, the cell count was determined as 1080 cells and the nuclear translocation activity is -1.2% (inactive).

In the case of `CCOC(=O)c1ccc(-c2ccc(C(=O)Nc3cccnc3)o2)cc1`, the cell count amounted to 659 cells and the nuclear translocation activity is 56.9% (active).

Turning to `CCCNc1c(N)c(=O)c1=O`, the cell count worked out at 1380 cells and the nuclear translocation activity is -0.4% (inactive).

In the case of `CCNC(=O)CCc1nc(-c2ccc(C)cc2)no1`, the cell count worked out at 1360 cells and the nuclear translocation activity is -0.5% (inactive).

In the case of `Cc1cc(Nc2ccc(Cl)cc2)nc(N2CCOCC2)n1`, the cell count was determined as 1280 cells and the nuclear translocation activity was -0.7% (inactive).

On to `CN(c1ccccc1)S(=O)(=O)c1ccc(Cl)c(C(=O)OCC(=O)NCc2ccco2)c1`, for which the cell count came to 1260 cells and the nuclear translocation activity was -0.2% (inactive).

For the compound `O=C(NNC(=S)NC1CC2CCC1C2)c1ccc(Cl)cc1` (stereo not given), the cell count came to 1150 cells and the nuclear translocation activity is -1.4% (inactive).

Turning to `CCOC(=O)c1c(NC(=O)NC(C)(C)C)sc2c1CCN(C)C2`, the cell count came to 1280 cells and the nuclear translocation activity is 0.5% (inactive).

For `Oc1c(C=Nc2cccc3nsnc23)ccc2ccccc12`, the cell count is 317 cells and the nuclear translocation activity is 154% (active).

Take `Nc1nc(SC23CC4CC(CC(C4)C2)C3)ns1`: the cell count was 1340 cells and the nuclear translocation activity was 0.7% (inactive).

With `O=C(COc1ccccc1)N1CCN=C1SCc1cccc(F)c1`, the cell count was determined as 1330 cells and the nuclear translocation activity is 0.4% (inactive).

As to `CCn1c(=O)c([N+](=O)[O-])c(NCc2ccc3c(c2)OCO3)c2ccccc21`, the cell count worked out at 1360 cells and the nuclear translocation activity is -0.1% (inactive).

`Cc1ccc(C(=O)N/C(=C\c2ccco2)C(=O)NC2CCS(=O)(=O)C2)cc1` (stereo not given): the cell count turned out to be 1360 cells and the nuclear translocation activity is -0.2% (inactive).

With `CC/C=C/C(=O)N1CC2(CC(c3cccc(NC(=O)CC)c3)=NO2)C[C@H]1C(N)=O` (stereo not given in full), the cell count came to 1030 cells and the nuclear translocation activity was 0.6% (inactive).

As for `COc1cc(NC(=O)c2ccc(CNc3c(N4CCCC4)c(=O)c3=O)cc2)cc(OC)c1OC`, the cell count came out at 1340 cells and the nuclear translocation activity was -0.2% (inactive).

Take `Cc1ccc(OCC(=O)N/N=C\c2ccco2)c(C)c1`: the cell count stood at 1340 cells and the nuclear translocation activity was -1.4% (inactive).
